Test results reported in ChEMBL document CHEMBL4190188, “Neuroprotective Activity of Cerebrosides from Typhonium giganteum by Regulating Caspase-3 and Bax/Bcl-2 Signaling Pathways in PC12 Cells” (J Nat Prod, 2017).
Activity calls are given as the source filed them. No cut-off for these calls is given here.

Tests used:
PC-12 [1] = test: cells; settings: Rattus norvegicus, PC-12, 24 h
PC-12 [2] = test: Cytotoxicity against rat PC12 cells assessed as decrease in cell viability at 20 uM after 24 hrs by MTT assay; assay type: cell-based; settings: pc-12, 24 h
Outline: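 PC12 cells grown in DMEM with 10% FBS at 37 °C and 5% CO2, seeded at 10 000 cells/well and cultured 24 h. Compound added at 20 μM without glutamate (DMSO stock at 1000× final). Then MTT (5 mg/mL stock) added for 4 h at 37 °C, formazan dissolved in DMSO, and A570 read. Viability given as % of untreated control.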

PC-12 [3] = test: Neuroprotective activity against 12.5 mM glutamate-induced toxicity in rat PC12 cells assessed as cell viability at 10 uM after 24 hrs by MTT assay; assay type: functional, cell-based
Outline: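 Concentration-response run in PC12 cells co-exposed 24 h to 12.5 mM glutamate and compound at 0.1, 1, 5, 10, 15 or 20 μM. Viability by MTT (4 h at 37 °C, formazan in DMSO, A570), relative to untreated control; mean ± SD, n = 6.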

PC-12 [4] = test: Neuroprotective activity against 12.5 mM glutamate-induced toxicity in rat PC12 cells assessed as cell viability at 0.1 uM after 24 hrs by MTT assay
PC-12 [5] = test: Induction of apoptosis in rat PC12 cells assessed as early apoptotic cells at 10 uM after 24 hrs by Annexin V-FITC/propidium iodide staining based flow cytometry (reference value: 1.04%); assay type: cell-based; settings: pc-12, 24 h
PC-12 [6] = test: Neuroprotective activity against 12.5 mM glutamate-induced apoptosis in rat PC12 cells assessed as late apoptotic cells at 1 uM after 24 hrs by Annexin V-FITC/propidium iodide staining based flow cytometry (reference value: 45.53%); assay type: functional
PC-12 [7] = test: Neuroprotective activity against 12.5 mM glutamate-induced apoptosis in rat PC12 cells assessed as decrease in Bax level at 0.1 to 10 uM after 24 hrs by chemiluminescence based Western blot analysis; assay type: functional, cell-based
Outline: (§1)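 PC12 cells exposed 24 h to compound at 0.1, 1 or 10 μM, with or without 12.5 mM glutamate. Protein extracted in lysis buffer and quantified by BCA. Equal amounts run on 12% SDS-PAGE, blotted to nitrocellulose, blocked in 5% nonfat milk, then primary antibodies overnight at 4 °C and HRP secondaries. Cytochrome c measured in the cytosolic fraction. Mean ± SD, n = 3.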

PC-12 [8] = test: Neuroprotective activity against 12.5 mM glutamate-induced apoptosis in rat PC12 cells assessed as decrease in cytochrome c level at 0.1 to 10 uM after 24 hrs by chemiluminescence based Western blot analysis; assay type: functional, cell-based
Outline: as §1

PC-12 [9] = test: Neuroprotective activity against 12.5 mM glutamate-induced apoptosis in rat PC12 cells assessed as decrease in caspase 9 level after 24 hrs by chemiluminescence based Western blot analysis; assay type: functional, cell-based
Outline: as §1

PC-12 [10] = test: Neuroprotective activity against 12.5 mM glutamate-induced apoptosis in rat PC12 cells assessed as late apoptotic cells at 0.1 uM after 24 hrs by Annexin V-FITC/propidium iodide staining based flow cytometry (reference value: 45.53%); assay type: functional
PC-12 [11] = test: Neuroprotective activity against 12.5 mM glutamate-induced apoptosis in rat PC12 cells assessed as early apoptotic cells at 0.1 uM after 24 hrs by Annexin V-FITC/propidium iodide staining based flow cytometry (reference value: 1.04%); assay type: functional
PC-12 [12] = test: Neuroprotective activity against 12.5 mM glutamate-induced apoptosis in rat PC12 cells assessed as late apoptotic cells at 10 uM after 24 hrs by Annexin V-FITC/propidium iodide staining based flow cytometry (reference value: 45.53%); assay type: functional
PC-12 [13] = test: Neuroprotective activity against 12.5 mM glutamate-induced apoptosis in rat PC12 cells assessed as early apoptotic cells at 1 uM after 24 hrs by Annexin V-FITC/propidium iodide staining based flow cytometry (reference value: 1.04%); assay type: functional
PC-12 [14] = test: Neuroprotective activity against 12.5 mM glutamate-induced apoptosis in rat PC12 cells assessed as increase in Bcl-2 level at 0.1 to 10 uM after 24 hrs by chemiluminescence based Western blot analysis; assay type: functional, cell-based
Outline: as §1

PC-12 [15] = test: Neuroprotective activity against 12.5 mM glutamate-induced apoptosis in rat PC12 cells assessed as decrease in caspase 3 level after 24 hrs by chemiluminescence based Western blot analysis; assay type: functional, cell-based
Outline: as §1

PC-12 [16] = test: Neuroprotective activity against 12.5 mM glutamate-induced apoptosis in rat PC12 cells assessed as early apoptotic cells at 10 uM after 24 hrs by Annexin V-FITC/propidium iodide staining based flow cytometry (reference value: 1.04%); assay type: functional
PC-12 [17] = test: Induction of apoptosis in rat PC12 cells assessed as late apoptotic cells at 10 uM after 24 hrs by Annexin V-FITC/propidium iodide staining based flow cytometry (reference value: 45.53%); assay type: cell-based; settings: pc-12, 24 h

Row | SMILES | EC50 (PC-12 [1]) [µM] | Activity (PC-12 [2]) | Activity (PC-12 [3]) | further results
1 | CCCCCCCCC/C=C\CC/C=C/[C@@H](O)[C@H](CO[C@@H]1O[C@H](CO)[C@@H](O)[C@H](O)[C@H]1O)NC(=O)[C@H](O)CCCCCCCCCCCCCCCC | 20.1 | Non-Toxic | Active | 
2 | CCCCCCCCC/C=C\CC/C=C/[C@@H](O)[C@H](CO[C@@H]1O[C@H](CO)[C@@H](O)[C@H](O)[C@H]1O)NC(=O)[C@H](O)CCCCCCCCCCCCCCCCCCCC | 6.5 | Non-Toxic | Active | 
3 | CCCCCCCCC/C=C\CC/C=C/[C@@H](O)[C@H](CO[C@@H]1O[C@H](CO)[C@@H](O)[C@H](O)[C@H]1O)NC(=O)[C@H](O)CCCCCCCCCCCCCCCCCCC | 8.9 | Non-Toxic | Active | 
4 | CCCCCCCCC/C=C\CC/C=C/[C@@H](O)[C@H](CO[C@@H]1O[C@H](CO)[C@@H](O)[C@H](O)[C@H]1O)NC(=O)[C@H](O)CCCCCCCCCCCCCCCCCC | 12 | Non-Toxic | Active | 
5 | CCCCCCCCC/C=C/CC/C=C/[C@@H](O)[C@H](CO[C@@H]1O[C@H](CO)[C@@H](O)[C@H](O)[C@H]1O)NC(=O)[C@H](O)CCCCCCCCCCCCCCCC | 22.2 | Non-Toxic | Active | 
6 | CCCCCCCCC/C=C/CC/C=C/[C@@H](O)[C@H](CO[C@@H]1O[C@H](CO)[C@@H](O)[C@H](O)[C@H]1O)NC(=O)[C@H](O)CCCCCCCCCCCCCCCCCC | 12.4 | Non-Toxic | Active | 
7 | CC1=NN(c2ccccc2)C(=O)C1 [EDARAVONE] | 9.2 |  |  | 
8 | CCCCCCCCC/C=C/CC/C=C/[C@@H](O)[C@H](CO[C@@H]1O[C@H](CO)[C@@H](O)[C@H](O)[C@H]1O)NC(=O)[C@H](O)CCCCCCCCCCCCCCCCCCCC | 6.9 | Non-Toxic | Active | 
9 | CCCCCCCCC/C=C/CC/C=C/[C@@H](O)[C@H](CO[C@@H]1O[C@H](CO)[C@@H](O)[C@H](O)[C@H]1O)NC(=O)[C@H](O)CCCCCCCCCCCCCCCCCCC | 8.8 | Non-Toxic | Active | 
10 | CCCCCCCCC/C=C/CC/C=C/[C@@H](O)[C@H](CO[C@@H]1O[C@H](CO)[C@@H](O)[C@H](O)[C@H]1O)NC(=O)[C@H](O)CCCCCCCCCCCCCCCCCCCCCC | 2.7 | Non-Toxic | Active | 
11 | CCCCCCCCC/C=C\CCC[C@@H](O)[C@@H](O)[C@H](CO[C@@H]1O[C@H](CO)[C@@H](O)[C@H](O)[C@H]1O)NC(=O)[C@H](O)CCCCCCCCCCCCCCCCCCCC | 6.6 | Non-Toxic | Active | 
12 | CCCCCCCCC/C=C\CC/C=C/[C@@H](O)[C@H](CO[C@@H]1O[C@H](CO)[C@@H](O)[C@H](O)[C@H]1O)NC(=O)[C@H](O)CCCCCCCCCCCCCCCCCCCCCC | 2.5 | Non-Toxic | Active | Activity (PC-12 [4]): Active; Activity (PC-12 [5]): 0.62%; Activity (PC-12 [6]): 22.38%; Activity (PC-12 [7]): Active; Activity (PC-12 [8]): Active; Activity (PC-12 [9]): Dose-dependent effect; Activity (PC-12 [10]): 30.63%; Activity (PC-12 [11]): 1.79%; Activity (PC-12 [12]): 2.11%; Activity (PC-12 [13]): 1.2%; Activity (PC-12 [14]): Active; Activity (PC-12 [15]): Dose-dependent effect; Activity (PC-12 [16]): 1.02%; Activity (PC-12 [17]): 1.49%
13 | CCCCCCCCC/C=C/CC/C=C/[C@@H](O)[C@H](CO[C@@H]1O[C@H](CO)[C@@H](O)[C@H](O)[C@H]1O)NC(=O)[C@H](O)CCCCCCCCCCCCCC | 29.7 | Non-Toxic | Active | 
14 | CCCCCCCCC/C=C\CC/C=C/[C@@H](O)[C@H](CO[C@@H]1O[C@H](CO)[C@@H](O)[C@H](O)[C@H]1O)NC(=O)[C@H](O)CCCCCCCCCCCCCC | 27.1 | Non-Toxic | Active | 
